Screens (PubChem BioAssay)
KCNK3 block: human KCNK3 channel inhibition, primary screen. O14649. CHO-KCNK3 thallium flux, FluxOR fluorescence; stronger effect = lower value. hit rate 0.84% among 340,000. B-score at 10 µM. AID 602410;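 active means B-score under library mean minus 4 SD, starting fluorescence ratio at most library mean plus 5 SD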;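 further: more negative B-score means stronger inhibition of thallium flux through KCNK3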
Kir21 inh: Kir2.1 (mouse) channel inhibition. AID 1672. P35561. HEK293-Kir2.1, FluxOR thallium flux fluorescence; stronger effect = lower value. hit rate 0.85% among 310,000. B-score at 10 µM;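 active means fluorescence ratio B-score at or below minus 3 SD of library scores, with starting-brightness B-score within 2 SD, cut at about -4.2 in these data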;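 further: channel flux triggered by added potassium and thallium sulfate stimulus; B-score of peak minus minimum fluorescence over baseline after thallium stimulus; more negative B-score means stronger Kir2.1 block with less thallium influx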
Target sequence (P35561 whole entry, looked up): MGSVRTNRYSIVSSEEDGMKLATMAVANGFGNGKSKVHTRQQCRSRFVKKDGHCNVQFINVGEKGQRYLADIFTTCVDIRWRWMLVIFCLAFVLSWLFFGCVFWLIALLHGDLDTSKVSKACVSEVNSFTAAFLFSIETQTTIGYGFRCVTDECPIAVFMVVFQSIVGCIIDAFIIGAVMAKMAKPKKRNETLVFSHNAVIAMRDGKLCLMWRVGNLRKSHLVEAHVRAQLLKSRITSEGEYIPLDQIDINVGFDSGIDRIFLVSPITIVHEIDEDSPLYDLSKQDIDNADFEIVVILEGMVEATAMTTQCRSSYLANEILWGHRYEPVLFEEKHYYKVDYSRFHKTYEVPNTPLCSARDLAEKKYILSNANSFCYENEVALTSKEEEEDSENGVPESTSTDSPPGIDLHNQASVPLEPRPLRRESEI
KCNQ1 act: human KCNQ1 channel potentiation or activation; P51787; CHO-K1 KCNQ1, thallium flux FluxOR fluorescence; stronger effect = higher value; B-score at 10 µM; hit rate 0.35% among 310,000; AID 2648;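 active means fluorescence ratio B-score, a plate-corrected score, at least three library SD, with initial intensity B-score within 5 SD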
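Assay system: stable KCNQ1 CHO-K1 line; medium: assay buffer, equal DMSO in all wells; timing: 90 min dye loading and 20 min compound exposure, both at room temperature; technique: kinetic FluxOR thallium fluorescence, 10-s 1-Hz baseline, 110-s post-stimulus read; read-out basis: B score of baseline-normalized fluorescence ratio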
hERG rescue: hERG (human) protection from proarrhythmic block | CHO-hERG, FluxOR thallium flux, dofetilide IC70 present | Q12809 | hit rate 0.51% among 310,000 | activation (rescue from dofetilide block), less the hit threshold, % at 10 µM;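 active means activation above the mean of controls blocked by dofetilide plus 5 SD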;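 further: thallium influx through hERG after potassium depolarization seen as dye fluorescence rise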
KCNK9 block: blocks the human KCNK9 two-pore domain potassium channel. hit rate 1.2% among 310,000. B-score at 10 µM. HEK293 KCNK9, FluxOR thallium flux fluorescence; stronger effect = lower value;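 active means ratio B-score over 3 SD below the library mean, with starting fluorescence within 5 SD of its mean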;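 further: negative B-score means less thallium flux so channel inhibition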
KCNQ1 inh: inhibitors of human KCNQ1 potassium channel | B-score at 10 µM | CHO-K1 KCNQ1, FluxOR thallium flux fluorescence; stronger effect = higher value | AID 2642 | hit rate 1.3% among 310,000 | P51787;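 active means compounds whose thallium flux B-score, printed positive for inhibition, exceeds three library SD while starting fluorescence stays within three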;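 further: channel opened by potassium depolarization with thallium stimulus after 20 min compound exposure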
KCNK9 block conf: confirmation of human KCNK9 potassium channel inhibitors; shares compounds with KCNK9 block; HEK293 KCNK9 cells, FluxOR thallium flux fluorescence; inhibition, % at 10 µM; hit rate 43% among 4,900;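 active means thallium signal inhibited by more than 5 SD of the compound-free buffer control wells, on both duplicate plates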
Kir2-1 spec: tests whether KCNK9 modulators also affect mouse Kir2.1 | shares compounds with KCNK9 block | Kir2.1 cells, FluxOR thallium flux fluorescence | inhibition, % at 10 µM | hit rate 4% among 4,900;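 active means thallium signal drop more than 5 SD beyond the mean of the no-compound control wells, seen in both duplicate plates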;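 further: signal is fluorescence rise after thallium addition divided by baseline fluorescence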
HEK293 Tl ctr: second check of KCNK9 modulator effects in non-induced HEK293 cells. AID 492997. FluxOR thallium flux. shares compounds with KCNK9 block. inhibition, % at 10 µM. hit rate 40% among 4,900;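 active means thallium signal drop beyond 5 SD of the untreated control mean, on both duplicate plates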
Numbers stand for hits. Rows were chosen to be rich in hits. Some 3.7% of all compounds tested hit in one or more screens of this group.

Cc1ccc2c(CN3CCC(C)CC3)cc(=O)oc2c1C was read as KCNK3 block inactive, Kir21 inh inactive, KCNQ1 act inactive, hERG rescue inactive, KCNK9 block inactive and KCNQ1 inh inactive.
Screening CCOc1cc(/C=N/Nc2nc3ccccc3[nH]2)cc(Br)c1OCC(=O)N(C)C returned KCNK3 block inactive, Kir21 inh inactive, KCNQ1 act inactive, hERG rescue inactive, KCNK9 block -11, KCNQ1 inh inactive, KCNK9 block conf 58%, Kir2-1 spec inactive and HEK293 Tl ctr inactive.
O=C(N/N=C/c1ccc[nH]1)c1ccc(O)cc1 was read as KCNK3 block inactive, Kir21 inh inactive, KCNQ1 act inactive, hERG rescue inactive, KCNK9 block inactive and KCNQ1 inh inactive.
COc1cc2cc(c1Cl)N(C)C(=O)CC(OC(=O)C(C)N(C)C(C)=O)C1(C)OC1C(C)C1CC(O)(NC(=O)O1)C(OC)C=CC=C(C)C2 (configuration not stated) was read as KCNK3 block inactive.
`Cc1cc(N2CCOCC2)nc(N2CCOCC2)n1` gave KCNK3 block inactive, Kir21 inh inactive, KCNQ1 act inactive, hERG rescue inactive, KCNK9 block inactive and KCNQ1 inh inactive.
`Cc1nc(SCC(=O)NC(C)(C#N)C2CC2)c2c(-c3cccs3)csc2n1` (configuration not stated) gave KCNK3 block inactive, Kir21 inh inactive, KCNQ1 act inactive, hERG rescue inactive, KCNK9 block -11, KCNQ1 inh inactive, KCNK9 block conf 48%, Kir2-1 spec inactive and HEK293 Tl ctr inactive.
Screening CCC12CCC3c4ccc(O)cc4CCC3C1CC(O)C2O (configuration not stated) returned KCNK3 block inactive.
`CCN1C(=O)/C(=C\c2nc3ccccc3c(=O)n2CC)c2ccccc21` gave KCNK3 block inactive, Kir21 inh inactive, KCNQ1 act inactive, hERG rescue inactive, KCNK9 block inactive, KCNQ1 inh inactive, KCNK9 block conf inactive, Kir2-1 spec inactive and HEK293 Tl ctr inactive.
Screening Cc1ccc(Nc2nc3ccccc3nc2-n2nc(C)cc2C)cc1 returned KCNK3 block inactive, Kir21 inh inactive, KCNQ1 act inactive, hERG rescue inactive, KCNK9 block -9.8, KCNQ1 inh inactive, KCNK9 block conf 57%, Kir2-1 spec inactive and HEK293 Tl ctr 32%.
`CC(C)/C=C/CN1CCCC(N2CCN(c3cccc(Cl)c3)CC2)C1` (configuration not stated) gave KCNK3 block inactive, Kir21 inh inactive, KCNQ1 act inactive, hERG rescue inactive, KCNK9 block inactive, KCNQ1 inh inactive, KCNK9 block conf inactive, Kir2-1 spec inactive and HEK293 Tl ctr inactive.
For CC1(C)C(/C=C/C=C/C=C/C=C2\N(CCCCS(=O)(=O)O)c3ccc4ccccc4c3C2(C)C)=[N+](CCCCS(=O)(=O)[O-])c2ccc3ccccc3c21 the results were KCNK3 block inactive.
Screening Cc1ccnc(NC(=O)c2ccc(OCC3CCCO3)cc2)c1 (configuration not stated) returned KCNK3 block inactive, Kir21 inh inactive, KCNQ1 act inactive, hERG rescue inactive, KCNK9 block inactive and KCNQ1 inh inactive.
`Cc1ccsc1C(=O)N(c1nc2ccccc2s1)c1c(C)cccc1C` gave KCNK3 block inactive, Kir21 inh inactive, KCNQ1 act inactive, hERG rescue inactive, KCNK9 block inactive and KCNQ1 inh inactive.
For CN(Cc1ccccc1)C(NC(=O)c1ccccc1)C(Cl)(Cl)Cl (configuration not stated) the results were KCNK3 block inactive, Kir21 inh inactive, KCNQ1 act inactive, hERG rescue inactive, KCNK9 block inactive, KCNQ1 inh inactive, KCNK9 block conf inactive, Kir2-1 spec inactive and HEK293 Tl ctr 41%.
`CCC1=NN(C(=O)COc2ccccc2)C(O)(c2ccc(Br)cc2)C1` (configuration not stated) gave KCNK3 block inactive, Kir21 inh inactive, KCNQ1 act inactive, hERG rescue inactive, KCNK9 block -17, KCNQ1 inh inactive, KCNK9 block conf 52%, Kir2-1 spec inactive and HEK293 Tl ctr 35%.
